Laboratory results: ChEMBL document CHEMBL1221339, “Modulation of the inhibitor properties of dipeptidyl (acyloxy)methyl ketones toward the CaaX proteases” (Bioorg Med Chem, 2010)
Activity calls are given as the source filed them. The rule behind the calls is not given here.

Experiments:
[1] = test system: Saccharomyces cerevisiae; experiment: Inhibition of Saccharomyces cerevisiae SM3614 Ras converting enzyme 1 Ste24 mutant at 100 uM after 60 mins by fluorescence based proteolysis assay
Procedure, shortened: (§1)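 Membranes enriched for yeast Ste24p (plasmid pSM1282 in SM3614, ste24Δ rce1Δ), 0.25 mg/mL final in 100 mM HEPES pH 7.5, 5 mM MgCl2. Pretreated 15 min at 30 °C with 100 µM compound, then 20 µM ABz-KSKTKC(farnesyl)VIQL added. Fluorescence 320/420 nm read every 30–60 s for 60 min at 30 °C. Initial velocities give % activity vs DMSO. At least 4 replicates.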

[2] = biological target: T1, CAAX prenyl protease 2 (Saccharomyces cerevisiae S288c) (UniProt Q03530); experiment: Inhibition of Saccharomyces cerevisiae SM3614 Ras converting enzyme 1 at 100 uM after 60 mins by fluorescence based proteolysis assay
T1 sequence (whole entry): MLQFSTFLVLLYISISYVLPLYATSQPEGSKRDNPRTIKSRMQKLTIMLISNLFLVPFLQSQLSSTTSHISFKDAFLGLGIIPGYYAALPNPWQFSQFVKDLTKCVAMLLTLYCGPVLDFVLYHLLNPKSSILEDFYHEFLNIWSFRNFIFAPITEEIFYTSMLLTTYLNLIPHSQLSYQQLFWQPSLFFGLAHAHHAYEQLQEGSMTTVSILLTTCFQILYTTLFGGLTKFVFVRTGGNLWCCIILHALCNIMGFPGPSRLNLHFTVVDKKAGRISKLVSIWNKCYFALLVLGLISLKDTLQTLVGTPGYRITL
Procedure, shortened: as §1, with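 “Rce1p” for “Ste24p”, “pWS479” for “pSM1282”, “quenched ABz-KSKTKC(farnesyl)QLIM” for “ABz-KSKTKC(farnesyl)VIQL”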

Row | SMILES | Activity [1] | Activity [2]
1 | Cc1ccc(C(=O)OCC(=O)[C@H](C)NC(=O)[C@H](Cc2ccccc2)NC(=O)OCc2ccccc2)cc1 | Active | Active
2 | Cc1cccc(C)c1C(=O)OCC(=O)[C@H](C)NC(=O)[C@H](Cc1ccccc1)NC(=O)OCc1ccccc1 | Active | Active
3 | Cc1cccc(C)c1C(=O)OCC(=O)[C@H](CCCNC(=N)N)NC(=O)[C@H](Cc1ccccc1)NC(=O)OCc1ccccc1 | Active | Active
4 | Cc1cc(C)c(C(=O)OCC(=O)[C@H](C)NC(=O)[C@H](Cc2ccccc2)NC(=O)OCc2ccccc2)c(C)c1 | Active | Active
5 | CC(C)(C)OC(=O)NCCCC[C@H](NC(=O)[C@H](Cc1ccccc1)NC(=O)OCc1ccccc1)C(=O)CBr | inactive | inactive
6 | C[C@H](NC(=O)[C@H](Cc1ccccc1)NC(=O)OCc1ccccc1)C(=O)COC(=O)c1c(C(F)(F)F)cccc1C(F)(F)F | Active | Active
7 | COc1ccc(C(=O)OCC(=O)[C@H](C)NC(=O)[C@H](Cc2ccccc2)NC(=O)OCc2ccccc2)cc1 | Active | Active
8 | Cc1cc(C)c(C(=O)OCC(=O)[C@H](CCCNC(=N)N)NC(=O)[C@H](Cc2ccccc2)NC(=O)OCc2ccccc2)c(C)c1 | Active | Active
9 | CC(=O)N[C@@H](Cc1ccc(O)cc1)C(=O)N[C@@H](Cc1ccccc1)C(=O)N[C@@H](CCCNC(=N)N)C(=O)COC(=O)c1c(C)cccc1C | inactive | inactive

More lines, now with the values ahead:

Row | Activity [1] | Activity [2] | SMILES
10 | Active | Active | COc1ccc(C(=O)OCC(=O)[C@H](CCCNC(=N)N)NC(=O)[C@H](Cc2ccccc2)NC(=O)OCc2ccccc2)cc1
11 | inactive | inactive | CC(=O)NC(Cc1ccc(O)cc1)C(=O)N[C@@H](Cc1ccccc1)C(=O)NCC(=O)COC(=O)c1c(C)cccc1C (single isomer, unassigned)
12 | Active | Active | C[C@H](NC(=O)[C@H](Cc1ccccc1)NC(=O)OCc1ccccc1)C(=O)COC(=O)c1ccc([N+](=O)[O-])cc1
13 | Active | Active | N=C(N)NCCC[C@H](NC(=O)[C@H](Cc1ccccc1)NC(=O)OCc1ccccc1)C(=O)COC(=O)c1ccccc1
14 | Active | Active | C[C@H](NC(=O)[C@H](Cc1ccccc1)NC(=O)OCc1ccccc1)C(=O)COC(=O)c1ccccc1
15 | Active | Active | N=C(N)NCCC[C@H](NC(=O)[C@H](Cc1ccccc1)NC(=O)OCc1ccccc1)C(=O)COC(=O)c1c(C(F)(F)F)cccc1C(F)(F)F
16 | Active | Active | N=C(N)NCCC[C@H](NC(=O)[C@H](Cc1ccccc1)NC(=O)OCc1ccccc1)C(=O)COC(=O)c1ccc([N+](=O)[O-])cc1
17 | inactive | inactive | CC(C)(C)OC(=O)NCCCC[C@H](NC(=O)[C@H](Cc1ccccc1)NC(=O)OCc1ccccc1)C(=O)O
18 | Active | Active | Cc1ccc(C(=O)OCC(=O)[C@H](CCCNC(=N)N)NC(=O)[C@H](Cc2ccccc2)NC(=O)OCc2ccccc2)cc1
19 | inactive | inactive | NCCCC[C@H](NC(=O)[C@H](Cc1ccccc1)NC(=O)OCc1ccccc1)C(=O)O
